In ChEMBL document CHEMBL1159066 (J Med Chem, 2010):
Active and inactive are the calls of the source. The rule behind the calls is not given here.

What was measured:
[1] = test system: Caenorhabditis elegans; experiment: Protection against mutant PABPN1-induced toxicity in transgenic Caenorhabditis elegans coexpressing nuclear GFP and PABPN1-A13 assessed as inhibition of nuclear collapse; format: functional, organism-based
Procedure, shortened: (§1)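 Synchronized L1 transgenic worms incubated with drug in OP-50.1 liquid culture; nuclear GFP signals counted at young adulthood under 10x fluorescence microscopy. Percent rescue = ((test − control)/control) × 100, negative values indicating enhanced toxicity. At least 100 worms scored per dose, three independent assays; two-tailed Student's t-test unless stated otherwise.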

[2] = test system: Caenorhabditis elegans; experiment: Protection against mutant PABPN1-induced toxicity in transgenic Caenorhabditis elegans coexpressing nuclear GFP and PABPN1-A13 assessed as inhibition of deffective worm motility; format: functional, organism-based
Procedure, shortened: (§2)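 Worms were drug-treated from the synchronized L1 stage in OP-50.1 liquid culture. Day 3–5 adults were placed on a thin OP-50.1 lawn on NGM plates. Body bends (complete sinusoids) were counted immediately over 20 s. 60–100 worms were scored per dose, in three independent assays. Results are mean ± SEM versus untreated animals, checked by one-way ANOVA.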

[3] = test system: Caenorhabditis elegans; experiment: Reduction of PABPN1 expression in transgenic Caenorhabditis elegans coexpressing nuclear GFP and PABPN1-A13 by Q-RT-PCR; format: functional, organism-based
[4] = test system: Caenorhabditis elegans; experiment: Effect on nuclear integrity in transgenic Caenorhabditis elegans coexpressing nuclear GFP and normal PABPN1-A10; format: functional, organism-based
Procedure, shortened: (§3)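 Synchronized L1 worms were kept in OP-50.1 liquid culture with the drug. Nuclear GFP signals were counted at young adulthood under a ×10 fluorescence microscope. Percent rescue = ((test − control)/control) × 100, where a negative value means enhanced toxicity. At least 100 worms were scored per dose, in three independent assays. Comparison was by two-tailed Student's t-test.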

[5] = molecular target: T1, NAD-dependent protein deacetylase sirtuin-1 (Homo sapiens, UniProt Q96EB6); experiment: Inhibition of human recombinant SIRT1 by Flour de Lys assay
T1 sequence (Q96EB6 whole entry): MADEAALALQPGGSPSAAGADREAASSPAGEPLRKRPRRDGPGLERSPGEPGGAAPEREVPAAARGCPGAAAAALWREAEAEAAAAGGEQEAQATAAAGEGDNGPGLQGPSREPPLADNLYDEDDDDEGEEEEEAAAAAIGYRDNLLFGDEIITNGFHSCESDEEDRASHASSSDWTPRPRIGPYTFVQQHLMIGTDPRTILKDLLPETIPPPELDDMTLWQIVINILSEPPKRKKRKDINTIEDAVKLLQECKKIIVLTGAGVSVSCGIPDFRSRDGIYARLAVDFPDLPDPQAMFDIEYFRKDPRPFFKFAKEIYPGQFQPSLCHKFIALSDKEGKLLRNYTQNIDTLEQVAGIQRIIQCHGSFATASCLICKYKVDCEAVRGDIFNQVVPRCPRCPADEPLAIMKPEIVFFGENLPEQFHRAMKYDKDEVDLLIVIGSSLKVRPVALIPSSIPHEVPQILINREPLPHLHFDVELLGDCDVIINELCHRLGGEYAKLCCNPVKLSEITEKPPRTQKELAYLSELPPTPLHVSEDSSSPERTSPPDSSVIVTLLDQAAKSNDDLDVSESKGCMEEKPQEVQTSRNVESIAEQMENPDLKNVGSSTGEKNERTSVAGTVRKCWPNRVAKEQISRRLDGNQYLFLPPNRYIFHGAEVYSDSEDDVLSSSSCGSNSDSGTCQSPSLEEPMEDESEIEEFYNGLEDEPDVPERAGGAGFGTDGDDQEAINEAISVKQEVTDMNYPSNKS

[6] = molecular target: T2, NAD-dependent protein deacetylase sirtuin-2 (Homo sapiens, UniProt Q8IXJ6); experiment: Inhibition of human recombinant SIRT2 by Flour de Lys assay
T2 sequence (Q8IXJ6 whole entry): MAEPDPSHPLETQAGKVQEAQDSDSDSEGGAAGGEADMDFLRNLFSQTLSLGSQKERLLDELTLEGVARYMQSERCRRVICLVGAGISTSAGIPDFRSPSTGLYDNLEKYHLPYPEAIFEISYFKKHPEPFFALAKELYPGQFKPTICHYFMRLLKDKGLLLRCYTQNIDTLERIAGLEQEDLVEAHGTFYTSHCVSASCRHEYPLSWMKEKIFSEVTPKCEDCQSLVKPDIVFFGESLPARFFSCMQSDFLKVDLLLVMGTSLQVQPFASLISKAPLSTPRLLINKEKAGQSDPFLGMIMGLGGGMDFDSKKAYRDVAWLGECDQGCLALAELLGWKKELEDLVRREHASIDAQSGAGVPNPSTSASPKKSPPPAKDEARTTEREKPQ

[7] = test system: Caenorhabditis elegans; experiment: Protection against mutant PABPN1-induced toxicity in transgenic Caenorhabditis elegans coexpressing nuclear GFP and PABPN1-A13 assessed as inhibition of nuclear collapse at 3.7 uM; format: functional, organism-based; procedure, shortened: as §3
[8] = test system: Caenorhabditis elegans; experiment: Protection against mutant PABPN1-induced toxicity in transgenic Caenorhabditis elegans coexpressing nuclear GFP and PABPN1-A13 assessed as inhibition of deffective worm motility at 3.7 uM; format: functional, organism-based; procedure, shortened: as §2
[9] = test system: Caenorhabditis elegans; experiment: Protection against mutant PABPN1-induced toxicity in transgenic Caenorhabditis elegans coexpressing nuclear GFP and PABPN1-A13 assessed as inhibition of nuclear collapse at 11.1 uM; format: functional, organism-based; procedure, shortened: as §3
[10] = test system: Caenorhabditis elegans; experiment: Protection against mutant PABPN1-induced toxicity in transgenic Caenorhabditis elegans coexpressing nuclear GFP and PABPN1-A13 assessed as inhibition of deffective worm motility at 11.1 uM; format: functional, organism-based; procedure, shortened: as §2
[11] = test system: Caenorhabditis elegans; experiment: Protection against mutant PABPN1-induced toxicity in transgenic Caenorhabditis elegans coexpressing nuclear GFP and PABPN1-A13 assessed as nuclear GFP fluorescence level relative to untreated control; format: functional; procedure, shortened: as §1
[12] = test system: Caenorhabditis elegans; experiment: Effect on nuclear integrity in transgenic Caenorhabditis elegans coexpressing nuclear GFP and normal PABPN1-A10 assessed as nuclear GFP fluorescence level relative to untreated control; format: functional; procedure, shortened: as §1
[13] = test system: Caenorhabditis elegans; experiment: Protection against mutant PABPN1-induced toxicity in transgenic Caenorhabditis elegans coexpressing nuclear GFP and PABPN1-A13 assessed as inhibition of deffective worm motility at 33.3 uM; format: functional, organism-based
Procedure, shortened: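 Drug-treated transgenic worms as day 3-5 adults placed on thin OP-50.1 lawn on NGM plates; body bends (complete sinusoids) counted immediately over 20 s. 60-100 worms per dose, three independent assays; mean ± SEM compared with untreated animals.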

SMILES | Activity [1] | Activity [4] | IC50 [5] | IC50 [6] | also measured
O=C1CCc2c(ccc3ccccc23)O1 | Active | inactive | – | – | Activity [2]: Active; Activity [3]: inactive
CC(NC(=O)c1ccc(/N=C/c2c(O)ccc3ccccc23)cc1)c1ccccc1 (stereo unspecified) | Active | inactive | 48.1 µM | 29.9 µM | –
O=C1Oc2ccc3ccccc3c2CC1C(=O)c1ccccc1Cl (stereo unspecified) | Active | inactive | 89.8 µM | 9.4 µM | Activity [2]: Active; Activity [3]: inactive
O=c1nc2oc3ccccc3cc-2c(=O)[nH]1 | – | inactive | 5.3 µM | 244 µM | Activity [7]: Active; Activity [8]: Active
CC(NC(=O)c1ccccc1/N=C/c1c(O)ccc2ccccc12)c1ccccc1 (stereo unspecified) | Active | inactive | – | – | –
O=c1nc2oc3ccc4ccccc4c3cc-2c(=O)n1-c1ccccc1 | – | inactive | – | – | Activity [9]: Active; Activity [10]: Active
CC(CSc1cccc(/N=C/c2c(O)ccc3ccccc23)c1)c1ccccc1 (stereo unspecified) | inactive | – | 40.3 µM | 19.2 µM | –
CC(C(=O)Nc1cccc(/N=C/c2c(O)ccc3ccccc23)c1)c1ccccc1 (stereo unspecified) | Active | inactive | – | – | –
N#C/C(=C\c1ccc(-c2cc(Cl)ccc2Cl)o1)C(=O)Nc1cccc2ncccc12 | Dose-dependent effect | – | > 50 µM | – | Activity [11]: 20%; Activity [12]: 10%
NC(=O)[C@H]1CCCc2c1[nH]c1ccc(Cl)cc21 | Active | – | – | – | Activity [13]: Active
CC(NS(=O)(=O)c1ccc(/N=C/c2c(O)ccc3ccccc23)cc1)c1ccccc1 (stereo unspecified) | – | inactive | 44.1 µM | 22.6 µM | EC50 [2]: < 1 µM; Activity [11]: 10%
CC(NC(=O)c1cccc(/N=C/c2c(O)ccc3ccccc23)c1)c1ccccc1 (stereo unspecified) | – | – | – | 34.5 µM | –
